Data reported in ChEMBL document CHEMBL1124947, “Cationic antiprotozoal drugs. Trypanocidal activity of 2-(4'-formylphenyl)imidazo[1,2-a]pyridinium guanylhydrazones and related derivatives of quaternary heteroaromatic compounds” (J Med Chem, 1990).

How the values were obtained:
Mus musculus [1] = experiment: Fraction of mice that were cured after oral administration at a dose of 26 mg/kg and I.C.E. value of 0.84; format: functional
Mus musculus [2] = experiment: Fraction of mice that were cured after oral administration at a dose of 0.42 mg/kg and I.C.E. value of 0.84; format: functional
Mus musculus [3] = experiment: Fraction of mice that were cured after subcutaneous administration at a dose of 53 mg/kg and I.C.E. value of 0.54; format: functional
Mus musculus [4] = experiment: Fraction of mice that were cured after subcutaneous administration at a dose of 1.67 mg/kg and I.C.E. value of 0.54; format: functional
Mus musculus [5] = experiment: Fraction of mice that were cured after subcutaneous administration at a dose of 6.6 mg/kg and I.C.E. value of 0.54; format: functional
Mus musculus [6] = experiment: Fraction of mice that were cured after oral administration at a dose of 424 mg/kg and I.C.E. value of 0.84; format: functional
Mus musculus [7] = experiment: Curative activity of the Compound after Subcutaneous administration at a dose of 6.6 mg/kg and I.C.E. value of 0.54 for 30 days; 5/5; format: functional
Mus musculus [8] = experiment: Curative activity of the Compound after oral administration at a dose of 26 mg/kg and I.C.E. value of 0.49 for 30 days; 10/10; format: functional
Mus musculus [9] = experiment: Curative activity of the Compound after Subcutaneous administration at a dose of 1.67 mg/kg and I.C.E. value of 0.54 for 30 days; 10/10; format: functional
Mus musculus [10] = experiment: Fraction of mice that were cured after subcutaneous administration at a dose of 26 mg/kg and I.C.E. value of 0.54; format: functional
Mus musculus [11] = experiment: Fraction of mice that were cured after oral administration at a dose of 106 mg/kg and I.C.E. value of 0.49
Mus musculus [12] = experiment: Fraction of mice that were cured after subcutaneous administration at a dose of 0.42 mg/kg and I.C.E. value of 0.54; format: functional
Mus musculus [13] = experiment: Trypanocidal Activity at I.C.E. value 0.54 when administered subcutaneously.; format: functional
Summary of the method: (§1)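 Blood-stage T. rhodesiense infection came from a standard inoculum lethal to all untreated mice. Drug was given by subcutaneous injection to groups of five mice. Survival beyond 30 days counted as cure. […] Sub-curative doses scored 0, and data were normalized at each dose.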

Mus musculus [14] = experiment: Fraction of mice that were cured after oral administration at a dose of 1.67 mg/kg and I.C.E. value of 0.84; format: functional
Mus musculus [15] = experiment: Fraction of mice that were cured after subcutaneous administration at a dose of 13 mg/kg and I.C.E. value of 0.54; format: functional
Mus musculus [16] = experiment: Curative activity of the Compound after oral administration at a dose of 53 mg/kg ( T-Toxic) and I.C.E. value of 0.49 for 30 days; 5/5; format: functional
Mus musculus [17] = experiment: Fraction of mice that were cured after subcutaneous administration at a dose of 424 mg/kg and I.C.E. value of 0.54; format: functional
Mus musculus [18] = experiment: Fraction of mice that were cured after subcutaneous administration at a dose of 212 mg/kg and I.C.E. value of 0.54; format: functional
Mus musculus [19] = experiment: Curative activity of the Compound after Subcutaneous administration at a dose of 26 mg/kg ( T-Toxic) and I.C.E. value of 0.54 for 30 days; 11/15; format: functional
Mus musculus [20] = experiment: Fraction of mice that were cured after subcutaneous administration at a dose of 0.83 mg/kg and I.C.E. value of 0.54; format: functional
Mus musculus [21] = experiment: Curative activity of the Compound after oral administration at a dose of 212 mg/kg ( T-Toxic)and I.C.E. value of 0.49 for 30 days; 5/5; format: functional
Mus musculus [22] = experiment: Curative activity of the Compound after oral administration at a dose of 424 mg/kg ( T-Toxic)and I.C.E. value of 0.49 for 30 days; 10/10; format: functional
Mus musculus [23] = experiment: Curative activity of the Compound after oral administration at a dose of 106 mg/kg ( T-Toxic)and I.C.E. value of 0.49 for 30 days; 5/5; format: functional
Mus musculus [24] = experiment: Curative activity of the Compound after Subcutaneous administration at a dose of 0.83 mg/kg and I.C.E. value of 0.54 for 30 days; 27/30; format: functional
Mus musculus [25] = experiment: Curative activity of the Compound after Subcutaneous administration at a dose of 0.42 mg/kg and I.C.E. value of 0.54 for 30 days; 2/5; format: functional
Mus musculus [26] = experiment: Curative activity of the Compound after oral administration at a dose of 13 mg/kg and I.C.E. value of 0.49 for 30 days; 2/5; format: functional
Mus musculus [27] = experiment: Fraction of mice that were cured after subcutaneous administration at a dose of 106 mg/kg and I.C.E. value of 0.54; format: functional
Mus musculus [28] = experiment: Fraction of mice that were cured after subcutaneous administration at a dose of 3.3 mg/kg and I.C.E. value of 0.54; format: functional
Mus musculus [29] = experiment: Fraction of mice that were cured after oral administration at a dose of 6.6 mg/kg and I.C.E. value of 0.84; format: functional
Mus musculus [30] = experiment: Fraction of mice that were cured after oral administration at a dose of 13 mg/kg and I.C.E. value of 0.84; format: functional
Mus musculus [31] = experiment: Fraction of mice that were cured after oral administration at a dose of 3.3 mg/kg and I.C.E. value of 0.84; format: functional
Mus musculus [32] = experiment: Curative activity of the Compound after Subcutaneous administration at a dose of 13 mg/kg and I.C.E. value of 0.54 for 30 days; 10/10; format: functional
Mus musculus [33] = experiment: Fraction of mice that were cured after oral administration at a dose of 0.83 mg/kg and I.C.E. value of 0.84; format: functional
Mus musculus [34] = experiment: Fraction of mice that were cured after oral administration at a dose of 53 mg/kg and I.C.E. value of 0.84; format: functional
Mus musculus [35] = experiment: Fraction of mice that were cured after oral administration at a dose of 212 mg/kg and I.C.E. value of 0.84; format: functional
Mus musculus [36] = experiment: Trypanocidal Activity at I.C.E. value 0.48 when administered perorally.; format: functional
Mus musculus [37] = experiment: Curative activity of the Compound after Subcutaneous administration at a dose of 3.3 mg/kg and I.C.E. value of 0.54 for 30 days; 24/25; format: functional
Mus musculus [38] = experiment: Trypanocidal Activity at I.C.E. value 0.44 when administered perorally.; format: functional
Mus musculus [39] = experiment: Trypanocidal Activity at I.C.E. value 0.90 when administered subcutaneously.; format: functional
Mus musculus [40] = experiment: Trypanocidal Activity at I.C.E. value 0.77 when administered subcutaneously.; format: functional
Summary of the method: (§2)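 Mice, in groups of five per dose, were given a standard inoculum of blood-stage T. rhodesiense that is lethal to all untreated controls, then dosed subcutaneously. Usually 11 dose levels were used (2^n × 0.42 mg/kg).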

Mus musculus [41] = experiment: Trypanocidal Activity at I.C.E. value 0.48 when administered subcutaneously.; format: functional; summary of the method: as §1
Mus musculus [42] = experiment: Trypanocidal Activity at I.C.E. value 0.65 when administered perorally.; format: functional
Mus musculus [43] = experiment: Trypanocidal Activity at I.C.E. value 0.53 when administered subcutaneously.; format: functional; summary of the method: as §1
Mus musculus [44] = experiment: Trypanocidal Activity at I.C.E. value 0.44 when administered subcutaneously.; format: functional; summary of the method: as §1
Mus musculus [45] = experiment: Trypanocidal Activity at I.C.E. value 0.25 when administered perorally.; format: functional
Mus musculus [46] = experiment: Trypanocidal Activity at I.C.E. value 0.58 when administered subcutaneously.; format: functional; summary of the method: as §2
Mus musculus [47] = experiment: Trypanocidal Activity at I.C.E. value 0.51 when administered perorally.; format: functional
Mus musculus [48] = experiment: Trypanocidal Activity at I.C.E. value 0.31 when administered subcutaneously.; format: functional; summary of the method: as §1
Mus musculus [49] = experiment: Trypanocidal Activity at I.C.E. value 0.16 when administered perorally.; format: functional
Mus musculus [50] = experiment: Trypanocidal Activity at I.C.E. value >0.5 when administered perorally.; format: functional
Mus musculus [51] = experiment: Trypanocidal Activity at I.C.E. value 0.79 when administered subcutaneously.; format: functional; summary of the method: as §2
Mus musculus [52] = experiment: Trypanocidal Activity at I.C.E. value 0.45 when administered subcutaneously.; format: functional; summary of the method: as §1
Mus musculus [53] = experiment: Trypanocidal Activity at I.C.E. value 0.42 when administered perorally.; format: functional
[54] = tested on: Trypanosoma brucei rhodesiense; experiment: In Vitro measurement of inhibition of leucine uptake in cell culture of Trypanosoma rhodesiense; format: functional; conditions: read-out: ID50 (the source's name)
Summary of the method: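 Trypanosomes harvested from infected rats, cultured 3 h with several concentrations of drug, usually 0.1–100 µg/mL. Radiolabeled L-leucine uptake measured. ID50 is the concentration in µg/mL giving 50% inhibition of incorporation.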

[55] = tested on: Trypanosoma brucei rhodesiense; experiment: In Vitro measurement of inhibition of thymidine uptake in cell culture of Trypanosoma rhodesiense; format: functional; conditions: read-out: ID50 (the source's name)
Summary of the method: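 Parasites harvested from infected rats and incubated 3 h across a drug concentration series, usually 0.1–100 µg/mL. Incorporation of radiolabeled thymidine measured. ID50 is the concentration (µg/mL) producing 50% inhibition.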

Mus musculus [56] = experiment: Trypanocidal Activity at I.C.E. value 0.28 when administered subcutaneously.; format: functional; summary of the method: as §1

## C[n+]1c(-c2ccc(/C=N/NC(=N)N)cc2)cn2ccccc21.Cc1ccc(S(=O)(=O)O)cc1.Cc1ccc(S(=O)(=O)[O-])cc1
Mus musculus [1]
  Fraction cured: 1
Mus musculus [2]
  Fraction cured: 0
Mus musculus [3]
  Fraction cured: 0
Mus musculus [4]
  Fraction cured: 1
Mus musculus [5]
  Fraction cured: 1
Mus musculus [6]
  Fraction cured: 1
Mus musculus [7]
  Survivors: 5
Mus musculus [8]
  Survivors: 10
Mus musculus [9]
  Survivors: 10
Mus musculus [10]
  Fraction cured: 0.73
Mus musculus [11]
  Fraction cured: 1
Mus musculus [12]
  Fraction cured: 0.4
Mus musculus [13]
  CD50: 0.8 mg/kg
Mus musculus [14]
  Fraction cured: 0
Mus musculus [15]
  Fraction cured: 1
Mus musculus [16]
  Survivors: 5
Mus musculus [17]
  Fraction cured: 0
Mus musculus [18]
  Fraction cured: 0
Mus musculus [19]
  Survivors: 11
Mus musculus [20]
  Fraction cured: 0.9
Mus musculus [21]
  Survivors: 5
Mus musculus [22]
  Survivors: 10
Mus musculus [23]
  Survivors: 5
Mus musculus [24]
  Survivors: 27
Mus musculus [25]
  Survivors: 2
Mus musculus [26]
  Survivors: 2
Mus musculus [27]
  Fraction cured: 0
Mus musculus [28]
  Fraction cured: 0.96
Mus musculus [29]
  Fraction cured: 0
Mus musculus [30]
  Fraction cured: 0.4
Mus musculus [31]
  Fraction cured: 0
Mus musculus [32]
  Survivors: 10
Mus musculus [33]
  Fraction cured: 0
Mus musculus [34]
  Fraction cured: 1
Mus musculus [35]
  Fraction cured: 1
Mus musculus [36]
  CD50: 26 mg/kg
Mus musculus [37]
  Survivors: 24

## Br.Cc1cccc2n1cc(/C=C/c1ccc(/C=N/NC(=N)N3CCCC3)cc1)[n+]2C.[Br-]
Mus musculus [38]
  CD50: 53 mg/kg
Mus musculus [39]
  CD50: 0.4 mg/kg

## Br.Cc1ccc2n(c1)cc(/C=C/c1ccc(/C=N/NC(=N)N3CCCC3)cc1)[n+]2C.[Br-]
Mus musculus [40]
  CD50: 0.4 mg/kg

## CN(C)C(=N)N/N=C/c1ccc(-c2cn3ccccc3[n+]2C)cc1.I.[I-]
Mus musculus [41]
  CD50: 0.2 mg/kg
Mus musculus [42]
  CD50: 6.6 mg/kg

## Br.Cc1ccn2cc(-c3ccc(/C=N/NC(=N)N4CCOCC4)cc3)[n+](C)c2c1.[Br-]
Mus musculus [43]
  CD50: 0.4 mg/kg

## Br.CC/N=C(\NCC)N/N=C/c1ccc(OCc2cn3ccccc3[n+]2C)cc1.[Br-]
Mus musculus [44]
  CD50: 0.8 mg/kg
Mus musculus [45]
  CD50: 106 mg/kg

## Br.C[n+]1c(-c2ccc(/C=C/C=N/NC3=NCCCN3)cc2)cn2ccccc21.[Br-]
Mus musculus [46]
  CD50: 0.06 mg/kg
Mus musculus [47]
  CD50: 13 mg/kg

## Br.C[n+]1ccccc1COc1ccc(/C=N/NC2=NCCCN2)cc1.[Br-]
Mus musculus [48]
  CD50: 6.6 mg/kg
Mus musculus [49]
  CD50: 212 mg/kg

## Br.C[n+]1c(/C=C/c2ccc(/C=N/NC3=NCCN3)cc2)cn2ccccc21.[Br-]
Mus musculus [50]
  CD50: 13 mg/kg
Mus musculus [51]
  CD50: 0.2 mg/kg

## C[n+]1cccc(COc2ccc(/C=N/NC(=N)N)cc2)c1.Cc1ccc(S(=O)(=O)O)cc1.Cc1ccc(S(=O)(=O)[O-])cc1
Mus musculus [52]
  CD50: 0.8 mg/kg
Mus musculus [53]
  CD50: 26 mg/kg
[54]
  IC50: > 10 µg/mL
[55]
  IC50: 1.8 µg/mL

## Cc1ccc2n(c1)cc(-c1ccc(/C=N/Nc3nccs3)cc1)[n+]2C.[Br-]
Mus musculus [56]
  CD50: 106 mg/kg
